Our source for the MIC values is ChEMBL document CHEMBL3352380, “Development of benzo[d]oxazol-2(3H)-ones derivatives as novel inhibitors of Mycobacterium tuberculosis InhA” (Bioorg Med Chem, 2014).

This assay relates to Mycobacterium tuberculosis. Nature of the assay: Antimicrobial activity against extensively drug-resistant Mycobacterium tuberculosis XDR-TB after 28 days by two-fold agar dilution method. The note with it: 672 h. The format is functional. The essentials: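 Two-fold serial dilutions in Middlebrook 7H11 agar with OADC supplement, final 50 to 0.78 µg/mL. Inoculum from fresh 7H11/OADC slants, adjusted to 1 mg/mL wet weight in 0.05% Tween 80 saline and diluted 10^-2 (~10^7 cfu/mL), spotted onto drug-containing agar tubes. Incubated at 37 °C; MIC is the lowest concentration inhibiting growth, read at 28 days.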

Molecules are shown by their SMILES. ≈ marks a conversion by molar mass, not a printed value.

`O=C(Cn1c(=O)oc2ccccc21)NCc1ccco1`: the minimum inhibitory concentration (MIC) (usually the smallest concentration in the dilution series that meets the test's criterion for growth inhibition) worked out at 11.5 µM (≈ 3.12 µg/mL). `O=C(Cn1c(=O)oc2ccccc21)NCc1cccs1`: the MIC is 21.7 µM (≈ 6.25 µg/mL). The compound `O=C(Cn1c(=O)oc2cc([N+](=O)[O-])ccc21)NCc1cccs1` returned a minimum inhibitory concentration (MIC) of 18.8 µM (≈ 6.25 µg/mL). `O=C(Cn1c(=O)oc2cc(Cl)ccc21)Nc1ncc([N+](=O)[O-])s1`: the lowest concentration to inhibit growth (MIC) was 17.6 µM (≈ 6.25 µg/mL). In turn, `O=C(Cn1c(=O)oc2cc([N+](=O)[O-])ccc21)Nc1ncc([N+](=O)[O-])s1` showed an MIC of 17.1 µM (≈ 6.25 µg/mL). As for `O=C(Cn1c(=O)oc2ccccc21)Nc1nc2ccccc2s1`, the figure is 38.4 µM (≈ 12.5 µg/mL); as for `O=C(Cn1c(=O)oc2cc(Cl)ccc21)Nc1nc2ccccc2s1`, 34.7 µM (≈ 12.5 µg/mL). Take `O=C(Cn1c(=O)oc2cc([N+](=O)[O-])ccc21)Nc1nc2ccc([N+](=O)[O-])cc2s1`: the lowest concentration to inhibit growth (MIC) was 15 µM (≈ 6.25 µg/mL). Regarding `CC[C@@H](CO)NCCN[C@@H](CC)CO` [ETHAMBUTOL], 24.5 µM (≈ 5 µg/mL) was the least that counted as inhibitory (MIC). In turn, `NNC(=O)c1ccncc1` [ISONIAZID] returned an MIC of 45.6 µM (≈ 6.25 µg/mL). The figure for `CO[C@H]1/C=C/O[C@@]2(C)Oc3c(C)c(O)c4c(O)c(c(/C=N/N5CCN(C)CC5)c(O)c4c3C2=O)NC(=O)/C(C)=C\C=C\[C@H](C)[C@H](O)[C@@H](C)[C@@H](O)[C@@H](C)[C@H](OC(C)=O)[C@@H]1C` [RIFAMPIN] is 30.4 µM (≈ 25 µg/mL).
